Assay results as given in ChEMBL document CHEMBL5653631, “A Potent and Selective ULK1 Inhibitor Suppresses Autophagy and Sensitizes Cancer Cells to Nutrient Stress” (iScience, 2018).
Blank lines part the entries; values can stand above or below the compound they belong to.

Assays:
[1] = molecular target: Tyrosine-protein kinase JAK1 (Homo sapiens) (UniProt P23458); test: Inhibition of human recombinant JAK1 at 500 nM in presence of ATP by radiometric assay relative to control
[2] = molecular target: Casein kinase I isoform gamma-2 (Homo sapiens) (UniProt P78368); test: Inhibition of human recombinant CK1g2 at 500 nM in presence of ATP by radiometric assay relative to control
Casein kinase I isoform gamma-2 (Homo sapiens), sequence (P78368 whole entry, looked up, canonical isoform): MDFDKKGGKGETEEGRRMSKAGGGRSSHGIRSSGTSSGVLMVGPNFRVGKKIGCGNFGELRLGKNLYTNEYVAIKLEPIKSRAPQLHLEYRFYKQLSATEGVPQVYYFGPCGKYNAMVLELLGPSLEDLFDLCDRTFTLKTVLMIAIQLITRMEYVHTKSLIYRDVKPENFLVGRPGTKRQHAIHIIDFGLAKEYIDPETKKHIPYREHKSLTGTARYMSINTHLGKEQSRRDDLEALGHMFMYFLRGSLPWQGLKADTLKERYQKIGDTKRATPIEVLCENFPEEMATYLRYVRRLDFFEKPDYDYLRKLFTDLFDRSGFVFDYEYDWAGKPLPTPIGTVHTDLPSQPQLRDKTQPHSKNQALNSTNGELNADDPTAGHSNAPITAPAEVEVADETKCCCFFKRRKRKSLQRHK

[3] = molecular target: 5'-AMP-activated protein kinase catalytic subunit alpha-1 (Homo sapiens) (UniProt Q13131); test: Inhibition of human recombinant AMPKa1 at 500 nM related to control ULK1
5'-AMP-activated protein kinase catalytic subunit alpha-1 (Homo sapiens), sequence (Q13131 whole entry, looked up): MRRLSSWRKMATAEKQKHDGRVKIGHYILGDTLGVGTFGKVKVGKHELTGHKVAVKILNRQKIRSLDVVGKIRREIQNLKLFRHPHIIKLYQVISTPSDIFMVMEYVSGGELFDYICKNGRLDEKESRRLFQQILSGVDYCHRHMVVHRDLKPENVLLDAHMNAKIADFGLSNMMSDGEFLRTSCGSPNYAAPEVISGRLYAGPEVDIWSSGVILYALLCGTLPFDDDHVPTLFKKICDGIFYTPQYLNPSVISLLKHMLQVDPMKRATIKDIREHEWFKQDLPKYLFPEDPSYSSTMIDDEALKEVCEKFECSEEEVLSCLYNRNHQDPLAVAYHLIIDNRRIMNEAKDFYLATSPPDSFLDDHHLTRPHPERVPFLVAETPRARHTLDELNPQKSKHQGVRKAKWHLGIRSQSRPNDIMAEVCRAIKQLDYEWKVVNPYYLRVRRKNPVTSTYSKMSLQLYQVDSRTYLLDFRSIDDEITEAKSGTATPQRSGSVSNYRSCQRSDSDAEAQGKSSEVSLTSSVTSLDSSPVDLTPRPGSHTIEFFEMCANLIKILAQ
Method in brief: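 Panel of 327 recombinant human kinases, each assayed in vitro by radiometric activity assay in duplicate at a single inhibitor concentration per compound, chosen with reference to its ULK1 inhibition. Activity remaining was expressed as percent of vehicle control, and percent inhibition was calculated as 100 minus percent activity remaining.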

[4] = molecular target: Serine/threonine-protein kinase VRK2 (Homo sapiens) (UniProt Q86Y07); test: Inhibition of human recombinant VRK2 at 500 nM in presence of ATP by radiometric assay relative to control
[5] = molecular target: Rho-associated protein kinase 2 (Homo sapiens) (UniProt O75116); test: Inhibition of human recombinant ROCK2 at 15 nM related to control ULK1
Rho-associated protein kinase 2 (Homo sapiens), sequence (O75116 whole entry, looked up): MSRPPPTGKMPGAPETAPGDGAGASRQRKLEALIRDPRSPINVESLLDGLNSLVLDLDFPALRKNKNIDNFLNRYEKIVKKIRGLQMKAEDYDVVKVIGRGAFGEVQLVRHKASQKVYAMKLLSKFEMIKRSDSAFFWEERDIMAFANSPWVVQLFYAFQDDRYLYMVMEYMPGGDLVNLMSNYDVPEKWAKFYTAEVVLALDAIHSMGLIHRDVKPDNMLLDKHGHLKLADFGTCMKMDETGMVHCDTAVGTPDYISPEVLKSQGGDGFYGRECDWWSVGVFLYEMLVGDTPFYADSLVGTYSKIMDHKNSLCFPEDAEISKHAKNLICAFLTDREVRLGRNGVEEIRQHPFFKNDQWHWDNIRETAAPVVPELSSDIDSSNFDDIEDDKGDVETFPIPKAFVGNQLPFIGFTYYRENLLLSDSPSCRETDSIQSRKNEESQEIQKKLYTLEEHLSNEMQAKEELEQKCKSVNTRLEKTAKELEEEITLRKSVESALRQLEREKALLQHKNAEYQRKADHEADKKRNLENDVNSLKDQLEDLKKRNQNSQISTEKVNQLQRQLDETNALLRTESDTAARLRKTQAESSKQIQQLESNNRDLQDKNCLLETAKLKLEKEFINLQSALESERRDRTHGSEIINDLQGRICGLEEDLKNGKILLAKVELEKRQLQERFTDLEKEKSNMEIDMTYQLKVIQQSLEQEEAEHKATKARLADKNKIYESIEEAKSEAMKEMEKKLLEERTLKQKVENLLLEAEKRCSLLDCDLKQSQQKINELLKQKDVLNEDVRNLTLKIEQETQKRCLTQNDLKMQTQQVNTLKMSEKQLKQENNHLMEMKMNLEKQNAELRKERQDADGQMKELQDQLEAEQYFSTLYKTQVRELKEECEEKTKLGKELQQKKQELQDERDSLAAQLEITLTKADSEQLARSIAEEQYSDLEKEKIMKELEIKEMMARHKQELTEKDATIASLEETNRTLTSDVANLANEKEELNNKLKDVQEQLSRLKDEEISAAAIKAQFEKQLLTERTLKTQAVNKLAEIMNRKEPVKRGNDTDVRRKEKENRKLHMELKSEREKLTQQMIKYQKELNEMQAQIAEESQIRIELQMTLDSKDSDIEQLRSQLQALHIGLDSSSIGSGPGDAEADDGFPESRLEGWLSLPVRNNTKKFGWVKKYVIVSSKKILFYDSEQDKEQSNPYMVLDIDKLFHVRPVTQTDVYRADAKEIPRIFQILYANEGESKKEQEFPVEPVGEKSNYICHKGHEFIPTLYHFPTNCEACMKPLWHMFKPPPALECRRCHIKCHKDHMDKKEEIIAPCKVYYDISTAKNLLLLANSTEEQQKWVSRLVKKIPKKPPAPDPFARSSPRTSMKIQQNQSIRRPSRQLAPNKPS

[6] = molecular target: Serine/threonine-protein kinase ULK1 (Homo sapiens, UniProt O75385); test: Inhibition of human ULK1
[7] = molecular target: T1, Ephrin type-B receptor 4 (Homo sapiens) (UniProt P54760); test: Inhibition of human recombinant EphB4 at 15 nM related to control ULK1
T1 sequence (whole entry): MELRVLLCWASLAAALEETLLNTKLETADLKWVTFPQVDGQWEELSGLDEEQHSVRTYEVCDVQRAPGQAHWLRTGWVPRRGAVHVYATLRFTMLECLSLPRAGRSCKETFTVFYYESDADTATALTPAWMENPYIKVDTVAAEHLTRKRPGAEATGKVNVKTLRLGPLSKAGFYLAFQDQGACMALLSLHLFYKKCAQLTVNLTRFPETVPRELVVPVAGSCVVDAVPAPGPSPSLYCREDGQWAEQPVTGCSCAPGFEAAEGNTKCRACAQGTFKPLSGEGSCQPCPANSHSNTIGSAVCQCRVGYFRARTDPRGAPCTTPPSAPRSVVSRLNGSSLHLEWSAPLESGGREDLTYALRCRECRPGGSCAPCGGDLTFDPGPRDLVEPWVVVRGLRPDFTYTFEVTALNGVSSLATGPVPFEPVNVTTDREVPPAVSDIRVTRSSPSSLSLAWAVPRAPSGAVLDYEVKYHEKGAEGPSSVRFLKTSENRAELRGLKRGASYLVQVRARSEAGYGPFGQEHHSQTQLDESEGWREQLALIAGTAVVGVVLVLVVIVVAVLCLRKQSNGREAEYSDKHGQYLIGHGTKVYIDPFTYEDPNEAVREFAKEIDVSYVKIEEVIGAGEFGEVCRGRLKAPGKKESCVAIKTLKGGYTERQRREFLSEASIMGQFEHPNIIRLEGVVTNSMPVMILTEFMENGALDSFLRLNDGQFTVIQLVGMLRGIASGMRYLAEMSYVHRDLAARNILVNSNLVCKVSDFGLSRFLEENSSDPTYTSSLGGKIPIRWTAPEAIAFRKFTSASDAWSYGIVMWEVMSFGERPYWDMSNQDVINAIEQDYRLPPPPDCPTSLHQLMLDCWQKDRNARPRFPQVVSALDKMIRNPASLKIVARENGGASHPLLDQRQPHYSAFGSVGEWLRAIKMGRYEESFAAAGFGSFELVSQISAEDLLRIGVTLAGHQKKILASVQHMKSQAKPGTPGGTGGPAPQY

[8] = molecular target: Proto-oncogene tyrosine-protein kinase Src (Homo sapiens) (UniProt P12931); test: Inhibition of human recombinant SRC at 15 nM related to control ULK1
Proto-oncogene tyrosine-protein kinase Src (Homo sapiens), sequence (P12931 2-536 limits assumed): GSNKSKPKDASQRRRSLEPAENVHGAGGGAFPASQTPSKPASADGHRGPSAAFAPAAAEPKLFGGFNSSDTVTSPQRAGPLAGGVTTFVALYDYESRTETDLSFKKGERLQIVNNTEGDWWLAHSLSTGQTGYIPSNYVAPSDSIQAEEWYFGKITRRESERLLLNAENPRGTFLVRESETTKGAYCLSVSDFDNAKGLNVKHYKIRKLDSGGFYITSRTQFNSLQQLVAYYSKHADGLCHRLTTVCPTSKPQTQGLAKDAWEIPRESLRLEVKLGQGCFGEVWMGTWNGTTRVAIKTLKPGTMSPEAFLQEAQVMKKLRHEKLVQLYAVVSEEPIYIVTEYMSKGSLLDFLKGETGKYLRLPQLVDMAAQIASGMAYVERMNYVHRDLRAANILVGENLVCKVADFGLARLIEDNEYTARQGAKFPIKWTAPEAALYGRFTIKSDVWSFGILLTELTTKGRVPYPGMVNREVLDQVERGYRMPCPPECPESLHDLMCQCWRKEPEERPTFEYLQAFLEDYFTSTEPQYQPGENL

[9] = molecular target: Mast/stem cell growth factor receptor Kit (Homo sapiens) (UniProt P10721); test: Inhibition of human recombinant KIT at 40 nM in presence of ATP by radiometric assay relative to control
[10] = molecular target: Myosin light chain kinase, smooth muscle (Homo sapiens) (UniProt Q15746); test: Inhibition of human recombinant smMLCK at 40 nM in presence of ATP by radiometric assay relative to control
[11] = molecular target: T2, Mitogen-activated protein kinase 13 (Homo sapiens) (UniProt O15264); test: Inhibition of human recombinant p38delta at 40 nM in presence of ATP by radiometric assay relative to control
T2 sequence (whole entry): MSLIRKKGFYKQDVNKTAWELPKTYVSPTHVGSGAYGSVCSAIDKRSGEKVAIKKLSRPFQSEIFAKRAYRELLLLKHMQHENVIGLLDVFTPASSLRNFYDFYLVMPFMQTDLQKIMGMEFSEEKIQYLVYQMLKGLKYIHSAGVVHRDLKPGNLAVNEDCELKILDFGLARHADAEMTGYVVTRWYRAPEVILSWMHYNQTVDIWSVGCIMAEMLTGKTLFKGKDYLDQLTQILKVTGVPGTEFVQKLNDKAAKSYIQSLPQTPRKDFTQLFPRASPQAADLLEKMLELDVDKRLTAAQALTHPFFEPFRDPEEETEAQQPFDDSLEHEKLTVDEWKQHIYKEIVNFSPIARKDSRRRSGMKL

[12] = molecular target: Cyclin-dependent kinase 18 (Homo sapiens) (UniProt Q07002); test: Inhibition of human recombinant PCTAIRE3 at 40 nM related to control ULK1
Cyclin-dependent kinase 18 (Homo sapiens), sequence (Q07002 whole entry): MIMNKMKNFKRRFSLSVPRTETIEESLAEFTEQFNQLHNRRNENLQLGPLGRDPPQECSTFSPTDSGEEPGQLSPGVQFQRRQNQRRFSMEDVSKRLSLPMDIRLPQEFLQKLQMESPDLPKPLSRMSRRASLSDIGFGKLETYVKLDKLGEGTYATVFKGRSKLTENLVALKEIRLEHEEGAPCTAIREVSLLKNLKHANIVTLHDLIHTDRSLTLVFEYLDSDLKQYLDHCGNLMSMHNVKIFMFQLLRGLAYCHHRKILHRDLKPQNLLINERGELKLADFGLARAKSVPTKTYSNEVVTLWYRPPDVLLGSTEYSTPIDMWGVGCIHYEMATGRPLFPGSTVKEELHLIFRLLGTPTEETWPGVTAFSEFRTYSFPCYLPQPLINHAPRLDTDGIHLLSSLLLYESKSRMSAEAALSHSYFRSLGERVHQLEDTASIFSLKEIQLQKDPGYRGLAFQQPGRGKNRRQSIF

[13] = molecular target: High affinity nerve growth factor receptor (Homo sapiens) (UniProt P04629); test: Inhibition of human recombinant TRKA at 40 nM related to control ULK1
High affinity nerve growth factor receptor (Homo sapiens), sequence (P04629 33-796 limits assumed): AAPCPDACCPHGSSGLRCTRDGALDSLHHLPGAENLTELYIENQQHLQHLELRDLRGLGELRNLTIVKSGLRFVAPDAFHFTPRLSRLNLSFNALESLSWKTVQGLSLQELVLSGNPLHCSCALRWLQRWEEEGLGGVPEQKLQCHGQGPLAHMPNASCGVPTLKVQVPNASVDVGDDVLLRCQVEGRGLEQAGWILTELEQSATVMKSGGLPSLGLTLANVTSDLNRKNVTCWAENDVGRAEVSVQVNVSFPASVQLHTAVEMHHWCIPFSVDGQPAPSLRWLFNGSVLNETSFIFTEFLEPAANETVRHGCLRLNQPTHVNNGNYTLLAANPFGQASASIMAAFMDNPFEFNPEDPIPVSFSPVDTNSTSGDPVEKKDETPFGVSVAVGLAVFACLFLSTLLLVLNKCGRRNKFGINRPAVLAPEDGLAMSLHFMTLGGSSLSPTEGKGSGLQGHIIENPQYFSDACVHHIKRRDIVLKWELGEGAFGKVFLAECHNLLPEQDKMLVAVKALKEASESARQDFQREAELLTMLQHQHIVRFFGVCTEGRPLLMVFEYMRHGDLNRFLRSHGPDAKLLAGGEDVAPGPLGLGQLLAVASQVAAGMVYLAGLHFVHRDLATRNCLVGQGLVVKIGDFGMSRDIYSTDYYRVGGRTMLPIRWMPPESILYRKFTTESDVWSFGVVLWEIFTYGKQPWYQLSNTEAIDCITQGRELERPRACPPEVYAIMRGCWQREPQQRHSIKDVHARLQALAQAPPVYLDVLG

[14] = molecular target: Tyrosine-protein kinase Fer (Homo sapiens) (UniProt P16591); test: Inhibition of human recombinant FER at 40 nM related to control ULK1
Tyrosine-protein kinase Fer (Homo sapiens), sequence (P16591 whole entry, looked up): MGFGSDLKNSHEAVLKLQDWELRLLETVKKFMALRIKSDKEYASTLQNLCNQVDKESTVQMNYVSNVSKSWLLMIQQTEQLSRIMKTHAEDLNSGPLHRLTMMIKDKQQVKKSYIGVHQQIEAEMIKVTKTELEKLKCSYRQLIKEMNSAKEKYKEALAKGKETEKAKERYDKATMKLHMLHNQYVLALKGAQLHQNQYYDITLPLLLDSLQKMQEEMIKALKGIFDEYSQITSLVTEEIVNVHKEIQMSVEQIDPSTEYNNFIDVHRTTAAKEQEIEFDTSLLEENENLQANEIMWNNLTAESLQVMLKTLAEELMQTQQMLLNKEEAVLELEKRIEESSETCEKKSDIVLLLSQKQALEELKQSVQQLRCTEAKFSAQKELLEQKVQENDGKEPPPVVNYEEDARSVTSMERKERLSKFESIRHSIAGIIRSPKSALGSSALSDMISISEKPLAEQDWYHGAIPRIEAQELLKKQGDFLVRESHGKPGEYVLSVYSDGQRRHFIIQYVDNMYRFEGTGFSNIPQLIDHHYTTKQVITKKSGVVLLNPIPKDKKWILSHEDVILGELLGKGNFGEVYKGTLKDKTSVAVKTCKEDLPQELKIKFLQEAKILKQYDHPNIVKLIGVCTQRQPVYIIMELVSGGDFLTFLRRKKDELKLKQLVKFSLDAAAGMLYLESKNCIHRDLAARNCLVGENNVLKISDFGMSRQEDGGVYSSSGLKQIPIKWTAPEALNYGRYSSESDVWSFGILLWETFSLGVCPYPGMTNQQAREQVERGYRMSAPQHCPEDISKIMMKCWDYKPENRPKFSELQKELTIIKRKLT

inhibition [1]: 39% | inhibition [2]: 0% | fold change (FC) [3]: 0.69 | inhibition [4]: 23%
SMILES: CNC(=O)c1ccccc1Oc1nc(Nc2cc(OC)c(OC)c(OC)c2)ncc1Br

fold change (FC) [5]: 0 | IC50 [6]: 1.6 nM | fold change (FC) [7]: 0.03 | fold change (FC) [8]: 0.17
SMILES: CC(C)[C@H](NC(=O)c1cc(-c2cnn3cc(-c4ccc(OCCN5CCCCC5)cc4)cnc23)cs1)C(F)(F)F

inhibition [9]: 0% | inhibition [10]: 5% | inhibition [11]: 12% | fold change (FC) [12]: 0.42 | fold change (FC) [13]: 0 | fold change (FC) [14]: 0
SMILES: O=C(N[C@@H](C1CC1)C(F)(F)F)c1cc(-c2cnn3cc(-c4ccc(F)cc4)cnc23)cs1
